Assay results published in ChEMBL document CHEMBL3297699, “Synthesis of novel fluoro analogues of MKC442 as microbicides” (J Med Chem, 2014).

What was measured:
[1] = Cytotoxicity against human MT4 cells after 96 hrs by MTT assay; assay type: cell-based
How it was run: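 Serial compound dilutions (from DMSO stocks at […]) are added, then cells are held 96 h at 37 °C in humidified 5% CO2. Viability is read by MTT. The value is the concentration reducing proliferation by 50%, as the mean of three independent determinations, run in parallel with the antiviral assays.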

[2] = tested on: Human immunodeficiency virus 1; experiment: Antiviral activity against […] HIV1 harboring 103N, 181C mutant infected in human MT4 cells assessed as inhibition of virus-induced cytopathogenicity after 4 days by MTT assay; assay type: functional, organism-based; details: Human immunodeficiency virus 1, MT4, 96 h
How it was run: (§1)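 MT-4 cells grown at 37 °C, 5% CO2 in RPMI-1640 with 10% FCS, penicillin and streptomycin. Compounds taken up in DMSO at […] (stock), then diluted in medium. 1 × 10^4 cells per well with serial compound dilutions, then HIV-1 inoculum sized to give complete cytopathogenicity by day 4. Viability read by MTT. […] Mean of three independent determinations.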

[3] = tested on: Human immunodeficiency virus 1; experiment: Antiviral activity against TMC125-resistant HIV1 harboring RT 109M, 138K, 190E mutant infected in human MT4 cells assessed as inhibition of virus-induced cytopathogenicity after 4 days by MTT assay; assay type: functional, organism-based; details: Human immunodeficiency virus 1, MT4, 96 h; how it was run: as §1
[4] = tested on: Human immunodeficiency virus 1; experiment: Antiviral activity against 6-[(3,5-Dimethylphenyl)fluoromethyl]-5-ethyl-1-{[[4-(3-hydroxyprop-1-ynyl)benzyl]oxy]methyl}pyrimidine-2,4(1H,3H)-dione-resistant HIV1 harboring RT 106I, 181C mutant infected in human MT4 cells assessed as inhibition of virus-induced cytopathogenicity after 4 days by MTT assay; assay type: functional, organism-based; details: Human immunodeficiency virus 1, MT4; how it was run: as §1
[5] = tested on: Human immunodeficiency virus 1; experiment: Antiviral activity against TMC120-resistant HIV1 harboring RT 100I, 138G mutant infected in human MT4 cells assessed as inhibition of virus-induced cytopathogenicity after 4 days by MTT assay; assay type: functional, organism-based; details: Human immunodeficiency virus 1, MT4, 96 h; how it was run: as §1
[6] = tested on: Human immunodeficiency virus 1; experiment: Antiviral activity against zidovudine-resistant HIV1 harboring RT 67N, 70R, 215F, 219Q mutant infected in human MT4 cells assessed as inhibition of virus-induced cytopathogenicity after 4 days by MTT assay; assay type: functional, organism-based; details: Human immunodeficiency virus 1, MT4, 96 h; how it was run: as §1
[7] = tested on: Human immunodeficiency virus 1; experiment: Antiviral activity against efavirenz-resistant HIV1 harboring RT 100I, 103R, 179D, 225H mutant infected in human MT4 cells assessed as inhibition of virus-induced cytopathogenicity after 4 days by MTT assay; assay type: functional, organism-based; details: Human immunodeficiency virus 1, MT4; how it was run: as §1
[8] = tested on: Human immunodeficiency virus 1; experiment: Antiviral activity against MDR-resistant HIV1 harboring 41L, 74V, 106A, 215Y mutant infected in human MT4 cells assessed as inhibition of virus-induced cytopathogenicity after 4 days by MTT assay; assay type: functional, organism-based; details: Human immunodeficiency virus 1, MT4, 96 h; how it was run: as §1
[9] = tested on: Human immunodeficiency virus 1; experiment: Antiviral activity against wild type HIV1 3B infected in human MT4 cells assessed as inhibition of virus-induced cytopathogenicity after 4 days by MTT assay; assay type: functional, organism-based; details: Human immunodeficiency virus 1, 3B, MT4, 96 h; how it was run: as §1
[10] = tested on: Human immunodeficiency virus 1; experiment: Antiviral activity against […] HIV1 harboring Y181C mutant infected in human MT4 cells assessed as inhibition of virus-induced cytopathogenicity after 4 days by MTT assay; assay type: functional, organism-based; details: Human immunodeficiency virus 1, MT4, 96 h; how it was run: as §1
[11] = tested on: Human immunodeficiency virus 1; experiment: Antiviral activity against saquinavir-resistant HIV1 infected in human MT4 cells assessed as inhibition of virus-induced cytopathogenicity after 4 days by MTT assay; assay type: functional, organism-based; details: Human immunodeficiency virus 1, MT4, 96 h; how it was run: as §1
[12] = tested on: Human immunodeficiency virus 1; experiment: Antiviral activity against MC1220-resistant HIV1 harboring RT 100I, 179D, 181C mutant infected in human MT4 cells assessed as inhibition of virus-induced cytopathogenicity after 4 days by MTT assay; assay type: functional, organism-based; details: Human immunodeficiency virus 1, MT4, 96 h; how it was run: as §1
[13] = tested on: Human immunodeficiency virus 1; experiment: Antiviral activity against HIV1 MP634 infected in human dendritic cells assessed as inhibition of p24 in supernatants; details: Human immunodeficiency virus 1, MP634, dendritic cells
[14] = tested on: Human immunodeficiency virus 1; experiment: Antiviral activity against HIV1 W5269 infected in human dendritic cells assessed as inhibition of p24 production; details: Human immunodeficiency virus 1, W5269, dendritic cells
[15] = tested on: Human immunodeficiency virus 1; experiment: Antiviral activity against HIV1 infected in human MT4 cells assessed as lowest compound concentration required to irreversibly knock out vial multiplication treated 4 hrs before infection measured after 40 days by MTT assay; assay type: functional
How it was run: (§2)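 HIV-1-infected MT-4 cells at high MOI (5−10 CCID50/cell) in 40-day assays. Compound is given continuously (chronic), for only the first 4 h after infection, or for 4 h immediately before infection. Cells are resuspended at 10^5 cells/mL every 4 days. The value is the lowest concentration that irreversibly knocks out HIV-1 multiplication, as the mean of three independent determinations.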

[16] = tested on: Human immunodeficiency virus 1; experiment: Antiviral activity against HIV1 MP411 infected in human dendritic cells assessed as inhibition of p24 in supernatants; details: Human immunodeficiency virus 1, MP411, dendritic cells
[17] = tested on: Human immunodeficiency virus 1; experiment: Antiviral activity against HIV1 infected in human MT4 cells assessed as lowest compound concentration required to irreversibly knock out vial multiplication treated by chronic treatment measured after 40 days by MTT assay; assay type: functional; how it was run: as §2
[18] = tested on: Human immunodeficiency virus 1; experiment: Antiviral activity against HIV1 CRF01 infected in human dendritic cells assessed as inhibition of p24 in supernatants; details: Human immunodeficiency virus 1, CRF01, dendritic cells
[19] = tested on: Human immunodeficiency virus 1; experiment: Antiviral activity against HIV1 MP1308 infected in human dendritic cells assessed as inhibition of p24; details: Human immunodeficiency virus 1, MP1308, dendritic cells
[20] = tested on: Human immunodeficiency virus 1; experiment: Antiviral activity against NRTI-resistant HIV1 MP1315 infected in human dendritic cells assessed as inhibition of p24 in supernatants; details: Human immunodeficiency virus 1, MP1315, dendritic cells
[21] = tested on: Human immunodeficiency virus 1; experiment: Antiviral activity against HIV1 MP1033 infected in human dendritic cells assessed as inhibition of p24; details: Human immunodeficiency virus 1, MP1033, dendritic cells
[22] = tested on: Human immunodeficiency virus 1; experiment: Antiviral activity against HIV1 MP582 infected in human dendritic cells assessed as inhibition of p24 production; details: Human immunodeficiency virus 1, MP582, dendritic cells
[23] = tested on: Human immunodeficiency virus 1; experiment: Antiviral activity against HIV1 infected in human MT4 cells assessed as lowest compound concentration required to irreversibly knock out vial multiplication treated 4 hrs after infection measured after 40 days by MTT assay; assay type: functional; how it was run: as §2
[24] = tested on: Human immunodeficiency virus 1; experiment: Antiviral activity against HIV1 CRF02 infected in human dendritic cells assessed as inhibition of p24 in supernatants; details: Human immunodeficiency virus 1, CRF02, dendritic cells
[25] = Cytotoxicity against human MT4 cells after 40 days by MTT assay; assay type: cell-based
How it was run: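 Mock-infected MT-4 cells at 1 × 10^5 cells/mL, 37 °C, with various compound concentrations for 40 days. One-tenth of the culture is moved every 3−4 days into fresh drug-containing medium at low density to keep growth exponential. Viability is read by MTT at each passage. The value is the maximum concentration still allowing exponential proliferation, as the mean of three determinations.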

Structure (SMILES)	CC50 at 96 h [1] [nM]	EC50 [2] [nM]	EC50 [3] [nM]	EC50 [4] [nM]	EC50 [5] [nM]	EC50 [6] [nM]	EC50 [7] [nM]	EC50 [8] [nM]	EC50 [9] [nM]	EC50 [10] [nM]	EC50 [11] [nM]	EC50 [12] [nM]	other results
CC(C)(C)NC(=O)[C@@H]1C[C@@H]2CCCC[C@@H]2CN1C[C@@H](O)[C@H](Cc1ccccc1)NC(=O)[C@H](CC(N)=O)NC(=O)c1ccc2ccccc2n1	15000	10	10	20	20	10	10	20	20	20	90	10	
Cc1c(C(C)c2c(F)cccc2F)nc(N(C)C)[nH]c1=O (configuration not stated)	≥ 100000	> 20000	3000	700	2000	4	2000	10	2	800	10	3000	EC99 [13]: 0.1 µM; EC99 [14]: 0.01 µM; Activity [15]: <5 µM; EC99 [16]: 0.01 µM; Activity [17]: <0.1 µM; EC99 [18]: 0.001 µM; EC99 [19]: 0.01 µM; EC99 [20]: ≤ 0.0001 µM; EC99 [21]: 0.01 µM; EC99 [22]: 0.001 µM; Activity [23]: <5 µM; EC99 [24]: 0.01 µM; MNTC at 960 h [25]: 30 µM
CCOCn1c(C(F)c2cc(C)cc(C)c2)c(CC)c(=O)[nH]c1=O (configuration not stated)	85000	2000				40	6000		5	300	9000		
C=CCOCn1c(C(F)c2cc(C)cc(C)c2)c(CC)c(=O)[nH]c1=O (configuration not stated)	64000	1600				50	2000		4	200	4200		
C=C(C)COCn1c(C(F)c2cc(C)cc(C)c2)c(CC)c(=O)[nH]c1=O (configuration not stated)	40000	7000				70	4000	3400	8	400	3800		
CCc1c(C(F)c2cc(C)cc(C)c2)n(COCc2ccc(I)cc2)c(=O)[nH]c1=O (configuration not stated)	43000	2000				300	1400	1500	400	200	1200		
CCc1c(C(F)c2cc(C)cc(C)c2)[nH]c(=O)n(COCc2ccc(I)cc2)c1=O (configuration not stated)	> 100000	> 100000				11000	> 100000	> 100000	9000	> 100000	23000		
CCc1c(C(F)c2cc(C)cc(C)c2)n(COCc2ccc(C#CC=O)cc2)c(=O)[nH]c1=O (configuration not stated)	27000	14000				100	2400	2300	80	400	5200		
Cc1cc(C)c(Nc2ccnc(Nc3ccc(C#N)cc3)n2)c(C)c1 [DAPIVIRINE]	2000	50	> 20000	100	> 20000	1	200	2	3	40	3	100	EC99 [13]: 0.01 µM; Activity [15]: >20 µM; EC99 [16]: 0.01 µM; Activity [17]: 0.1 µM; EC99 [18]: 0.01 µM; EC99 [19]: 0.01 µM; EC99 [20]: 0.0001 µM; EC99 [21]: 0.01 µM; Activity [23]: >20 µM; EC99 [24]: 0.01 µM; MNTC at 960 h [25]: 0.3 µM
O=C1Nc2ccc(Cl)cc2[C@@](C#CC2CC2)(C(F)(F)F)O1 [EFAVIRENZ]		80	7000	60	90	2	6000	4				100	EC99 [13]: 0.01 µM; EC99 [14]: 0.01 µM; EC99 [18]: 0.01 µM; EC99 [19]: 0.01 µM; EC99 [20]: ≤ 0.0001 µM; EC99 [21]: 0.01 µM; EC99 [24]: 0.01 µM
CCOCn1c(Cc2ccccc2)c(C(C)C)c(=O)[nH]c1=O [EMIVIRINE]	> 100000	> 100000				80	100000	1500		> 10000	60		
Cc1cc(C#N)cc(C)c1Oc1nc(Nc2ccc(C#N)cc2)nc(N)c1Br [ETRAVIRINE]		10	200	100	70	1	300	1		10		30	
Cc1ccnc2c1NC(=O)c1cccnc1N2C1CC1 [NEVIRAPINE]	> 100000	> 10000	> 20000	> 20000	1000	60	> 10000	3000		> 10000		4000	
Cc1cn([C@H]2C[C@H](N=[N+]=[N-])[C@@H](CO)O2)c(=O)[nH]c1=O [ZIDOVUDINE]		10	8	10	10	200	10	200	10	20		9	
